Compound activity from PubChem.
In the library only some 1.2% were active in any assay of this set; here they are far more common.
PP5 inh: blocks human protein phosphatase 5 activity; P53041; purified PP5c, OMFP substrate fluorescence; inhibition, % at 6.7 µM; actives 0.18% (n = 320,000); AID 1987;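 active = inhibition above the campaign's mean inhibition across all tested compounds plus 3 SD, cut at about 9.5% in these data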;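 also: 0% = DMSO only and 100% = 100 µM cantharidin control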
Target sequence (P53041 whole entry, looked up): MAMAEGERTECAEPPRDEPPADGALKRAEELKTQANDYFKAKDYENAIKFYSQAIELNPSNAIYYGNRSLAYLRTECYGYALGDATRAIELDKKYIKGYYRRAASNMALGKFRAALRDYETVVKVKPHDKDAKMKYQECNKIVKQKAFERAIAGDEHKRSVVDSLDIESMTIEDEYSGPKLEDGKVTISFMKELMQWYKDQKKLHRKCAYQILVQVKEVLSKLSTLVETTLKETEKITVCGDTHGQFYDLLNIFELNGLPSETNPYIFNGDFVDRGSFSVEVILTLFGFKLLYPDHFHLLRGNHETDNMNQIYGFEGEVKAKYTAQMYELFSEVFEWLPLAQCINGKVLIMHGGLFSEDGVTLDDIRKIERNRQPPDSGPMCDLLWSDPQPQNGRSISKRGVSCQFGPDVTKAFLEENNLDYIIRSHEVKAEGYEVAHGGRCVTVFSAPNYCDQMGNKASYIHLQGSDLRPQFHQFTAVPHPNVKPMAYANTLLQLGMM
proCasp7 act: counter-screen: procaspase-7 (human) activation. recombinant procaspase-7, Ac-DEVD-pNA absorbance 405 nm; D23A/D198A/D206A triple mutant, cannot self-cleave; scale: DMSO 0, 5 µM enzyme 100. actives 0.093% (n = 330,000). AID 463210. activation, % at 8.5 µM. P55210;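 active = percent activation above the screen-wide mean plus 3 SD, cut at about 25% in these data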
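Assay system – Uncleavable procaspase-7 mutant enzyme · Quantity – 2 µM procaspase-7 mutant as dispensed · Times – 1 h preincubation, 2 h reaction · Dosing – single nominal 8.5 µM compound dose, 0.8% DMSO final · Buffer or medium – Zinc-free 50 mM HEPES buffer, pH 7.4, with NaCl and Triton X-100 · Detection – Epi-absorbance of released pNA at 405 nm, two timepoints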
PP1 inh: blocks human PP1-alpha phosphatase, a PP5 counter-screen | P62136 | purified PP1alpha, OMFP fluorescence | inhibition, % at 6.7 µM | actives 0.9% (n = 320,000) | AID 2235;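 active = inhibition above the mean inhibition of all tested compounds plus 3 SD, computed separately for each screening campaign, cut at about 15% in these data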
proCasp3 act: procaspase-3 (human) activation; P42574; activation, % at 8.5 µM; recombinant procaspase-3 D3A, Ac-DEVD-pNA absorbance 405 nm; actives 0.11% (n = 330,000); AID 463141;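 active = activation above the mean of all tested compounds plus 3 SD, cut at about 21% in these data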;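 also: 0% = DMSO alone and 100% = DMSO wells spiked with extra 5 µM PC-3 D3A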
Target sequence (P42574 whole entry D9A/D28A/D175A): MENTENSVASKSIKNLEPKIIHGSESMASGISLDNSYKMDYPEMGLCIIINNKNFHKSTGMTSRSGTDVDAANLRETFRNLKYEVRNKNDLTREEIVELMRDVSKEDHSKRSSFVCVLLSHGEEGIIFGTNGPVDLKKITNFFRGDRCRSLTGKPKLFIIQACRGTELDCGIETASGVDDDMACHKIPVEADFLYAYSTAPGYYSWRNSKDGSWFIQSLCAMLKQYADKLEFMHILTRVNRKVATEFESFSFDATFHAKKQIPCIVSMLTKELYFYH
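Compound: 8.5 µM single point, 0.8% DMSO / Material: Autoprocessing-dead procaspase-3 D3A mutant enzyme / Timing: 1 h preincubation plus 2 h reaction at 25 °C / Medium: Zinc-free HEPES/NaCl buffer with 0.01% Triton X-100 at pH 7.4 / Technique: 405 nm absorbance of p-nitroaniline, reads at 0 and 120 min / Repeats: one well per compound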
PP1 confirm: confirmation of human PP1 phosphatase inhibitors. purified PP1alpha, OMFP substrate fluorescence. actives 52% (n = 1,900). inhibition, % at 6.7 µM. shares compounds with PP1 inh. AID 2358;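 active = mean PP1 inhibition above a set limit taken from the earlier primary screen, cut at about 15% in these data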
PP5 counter: counter-screen for PP1 inhibitors: human PP5 phosphatase inhibition. shares compounds with PP1 inh. purified PP5c, OMFP fluorescence. inhibition, % at 6.7 µM. actives 4% (n = 1,900). AID 2360;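 active = mean PP5 inhibition over triplicate wells above about 9.5% taken from the earlier PP1 screen, limit read from the data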
procasp7 triplic: counter-screen for procaspase-3 activators: activators of human procaspase-7; shares compounds with proCasp3 act; recombinant procaspase-7, Ac-DEVD-pNA absorbance; asp23/198/206-to-Ala mutant, cannot self-cleave; activation, % at 8.5 µM; 210 tested, under 10 active;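 active = mean activation above a set limit taken from an earlier procaspase-7 screen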;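 also: 0% = DMSO wells and 100% = DMSO plus 5 µM procaspase-7 enzyme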
proCasp3 confirm: confirmation of human procaspase-3 activators | AID 488954 | recombinant PC-3 D3A, Ac-DEVD-pNA absorbance 405 nm; 100% is higher-enzyme control | activation, % at 8.5 µM | actives 10% (n = 210) | shares compounds with proCasp3 act;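 active = mean activation above a set limit carried over from the earlier primary screen, cut at about 22% in these data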
PC3 dual counter: counter-screen: procaspase-3 (human) activation | activation, % at 8.5 µM | 290 tested, under 10 active | recombinant PC-3 D3A, Ac-DEVD-pNA absorbance 405 nm; aspartates 9, 28, 175 changed to alanine; 100% = enzyme control | shares compounds with proCasp7 act;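 active = mean percent activation across triplicates above a set limit taken from the earlier primary procaspase-3 screen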;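 also: 0% = DMSO wells and 100% = DMSO wells with 5 µM added PC-3 D3A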
PC7 dual conf: confirmation of dual procaspase activators: human procaspase-7 activation | shares compounds with proCasp7 act | recombinant procaspase-7, Ac-DEVD-pNA absorbance 405 nm; D23A/D198A/D206A mutant that cannot self-cleave | activation, % at 8.5 µM | 290 tested, under 10 active | AID 493115;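 active = mean activation above a set limit carried over from the earlier primary screen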;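 also: 0% = DMSO only and 100% = DMSO with added 5 µM PC-7 enzyme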
Active calls of the source: *; / = no result shown.

SMILES	PP5 inh	proCasp7 act	PP1 inh	proCasp3 act	PP1 confirm	PP5 counter	others
COc1ccccc1CNC(=O)CN(C)CC(=O)Nc1ccc(F)c(F)c1F	/	-8.9	/	4.2	/	/
CC(=O)NCCc1nc2ccccc2n1Cc1ccc(C)cc1	3.2	1.6	1.1	29.1*	/	/	procasp7 triplic=1.5;proCasp3 confirm=7.8
CCOc1ccc(NC(=NCc2ccc3c(c2)OCO3)SC2CC(=O)N(c3ccc(C(=O)O)cc3)C2=O)cc1 (stereo unspecified)	5.3	11.9	19.3*	-11.2	8.1	6.1
CC(=O)c1ccc(NC(=O)C2CCCNC2=O)cc1 (stereo unspecified)	2.7	-2.2	21.6*	-3.4	-2.5	-4.4
CCN(CC)c1ccc(/C=N/NC(=O)c2cccc(S(=O)(=O)Nc3ccccc3OC)c2)c(O)c1	3.1	22.6	10.5	38.6*	/	/	procasp7 triplic=15.3;proCasp3 confirm=20.1
Cn1c(=NC(=O)CS(=O)(=O)c2ccc(F)cc2)sc2ccccc21	-1.6	7.0	-3.8	22.0*	/	/	procasp7 triplic=1.0;proCasp3 confirm=3.0
Cc1ccccc1CCN(C(=O)Cn1nnc2ccccc21)C(C(=O)NCC1CCCO1)c1nc2ccccc2n1C (stereo unspecified)	1.2	8.9	18.2*	-0.5	35.9*	-3.2
CCc1ccccc1-n1ncc(C(=O)Nc2ccccc2OC)c1C	2.9	4.7	3.5	1.8	/	/
Cc1ccc(OCc2cc(C(=O)N(C)Cc3cnn(-c4ccccc4C)c3)no2)cn1	-0.2	6.3	-2.5	23.1*	/	/	procasp7 triplic=1.3;proCasp3 confirm=6.7
N#Cc1c(-c2ccccc2)cc(-c2cccs2)nc1SCC(=O)O	-0.6	-6.9	7.8	-4.6	/	/
CC(C)C[C@H](NC(=O)c1nc[nH]c1C(=O)NCCCCCNC(=O)OC(C)(C)C)C(=O)OC(C)(C)C	9.9*	-6.7	16.3*	12.1	6.5	5.4
CC(C)CC1NC(=O)c2ccc(Cl)cc2-n2c1nc1ccc(Cl)cc1c2=O (stereo unspecified)	/	-1.0	/	9.6	/	/
CCOC(=O)c1ccc(/C=C2/C=C(c3ccccc3)N(c3ccc(Cl)c(C(=O)O)c3)C2=O)cc1	4.6	-1.6	20.2*	6.6	13.0	-1.8
CCN(c1ccccc1)S(=O)(=O)c1ccc(C(=O)Nc2nnc(-c3ccco3)o2)cc1	5.6	-3.9	19.4*	-5.3	22.8*	2.1
C#CCOCCOCCOCCNc1nc(N2CCN(C(=O)CCCCCCCCCCNC(=O)[C@@H](CCC(=O)O)n3cc(CCCCCN)nn3)CC2)nc(N2CCN(C(=O)CCCCCCCCCCNC(=O)[C@H]([C@@H](C)CC)n3cc(CCCCCN)nn3)CC2)n1	0.7	-4.9	12.6	-2.5	/	/
O=C(Cc1ccccc1)N/N=C/c1cc(Br)cc(Cl)c1O	3.7	14.5	8.8	17.7	/	/
Nc1nc(N2CCN(C/C=C/c3ccccc3)CC2)nc2ccccc12	3.3	-4.0	6.6	-2.6	/	/
COc1cc(OC)c2cc(C(=O)N/N=C/c3cccc(OC)c3O)[nH]c2c1	-1.1	-6.9	8.1	-13.0	/	/
CCOC(=O)c1cnc(-n2nc(C)cc2C)nc1NC	4.6	3.2	-1.6	-2.9	/	/
COc1cc(/C=C(\C#N)C(=O)Nc2cccc(C(=O)O)c2)ccc1OCc1ccc(Cl)cc1	4.0	12.4	31.4*	1.4	24.2*	1.7
CCOC(=O)C1=C(CSc2nc3ccccc3s2)NC(=O)NC1c1cc(C)ccc1C (stereo unspecified)	4.0	-1.5	23.3*	5.4	7.9	-1.3
C[C@H](CO)N1C[C@H](C)[C@@H](CN(C)C(=O)Nc2ccc(C(F)(F)F)cc2)Oc2c(NC(=O)CCC(F)(F)F)cccc2C1=O	/	-2.0	/	-2.2	/	/
COc1ccc(S(=O)(=O)N2CCCC2CNC(=O)C(=O)NCc2ccccc2)cc1 (stereo unspecified)	-0.9	2.5	32.8*	-0.5	-4.7	-5.0
Cc1ccc(CNC(=O)COC(=O)c2ccc(S(=O)(=O)NCc3ccco3)cc2)cc1	-0.8	3.5	7.5	-1.3	/	/
O=C(CSc1n[nH]c(=O)[nH]c1=O)Nc1ccc2c(c1)C(=O)c1ccccc1C2=O	-0.4	-2.2	21.1*	-3.9	30.8*	-1.0
SMILES	PP5 inh	proCasp7 act	PP1 inh	proCasp3 act	PP1 confirm	PP5 counter	others
CCOc1ccc(-c2cc(C(=O)NCCCn3ccnc3)c3cc(Br)ccc3n2)cc1	3.6	5.2	21.0*	1.3	5.6	1.2
CCOc1ccc(NC(=O)CN(C)C(=O)c2ccc(C3SCCS3)cc2)cc1OCC	-3.9	5.6	-8.6	21.3*	/	/	procasp7 triplic=-0.7;proCasp3 confirm=1.7
COc1ccc(C2=NS(=O)(=O)N(C)C(C(=O)NCc3ccc4c(c3)OCO4)=C2)cc1OC	1.3	-8.6	4.8	-1.2	/	/
COc1cc2nc(N(CCN(C)C)C(=O)c3ccc4ccccc4c3)sc2cc1OC	-2.7	5.1	6.0	-9.1	/	/
COc1cc(Br)cc(/C=N/NC(=O)Cc2ccccc2)c1O	0.9	5.7	18.9*	8.1	14.3	-4.3
CSCCC(N=C1NS(=O)(=O)c2ccccc21)C(=O)N1CCCC(C(N)=O)C1 (stereo unspecified)	-2.5	6.0	-3.2	3.9	/	/
O=C(Nc1nccs1)c1cc2c(s1)-c1ccccc1OC2	-1.1	28.2*	22.6*	29.6*	26.2*	-3.9	PC3 dual counter=-29.0;PC7 dual conf=-35.3
Cc1c(/C=N\NC(=O)C2COc3ccccc3O2)c2ccccc2n1C (stereo unspecified)	3.8	-9.7	0.8	-3.4	/	/
COC/C=C/C1=CC2=CC(=O)C(C)(OC(=O)c3cnc4ccccc4n3)C(=O)C2=CN1Cc1ccccc1 (stereo unspecified)	2.8	-14.4	23.4*	-5.6	4.9	14.6*
O=C(Nc1cccc(O)c1)C(Cc1ccccc1)N1C(=O)c2cccc3cccc(c23)C1=O (stereo unspecified)	1.4	-20.1	18.6*	-2.9	28.5*	1.0
O=C(CN1CCN(c2ccccc2O)CC1)Nc1ccc2c(c1)OCCCO2	3.1	-16.4	3.4	-1.1	/	/
O=c1c2ccccc2nc(-c2ccccc2)n1O	3.4	-5.0	-0.9	2.2	/	/
COc1cccc(/C=C2/NC(=O)N(CC(=O)Nc3ccc(C)cc3)C2=O)c1OCc1cccc(C(=O)O)c1	0.5	-6.8	-2.4	1.9	/	/
Cc1c(NC(=O)c2cccnc2C(=O)O)cccc1C(=O)O	0.5	-7.1	24.6*	-1.4	0.1	3.1
